Calls of active or inactive are those of the source. The rule behind the calls is not given here.

The target in test [1] is T1, Orexin receptor type 2 (Homo sapiens, UniProt O43614).
T1 sequence (O43614 whole entry): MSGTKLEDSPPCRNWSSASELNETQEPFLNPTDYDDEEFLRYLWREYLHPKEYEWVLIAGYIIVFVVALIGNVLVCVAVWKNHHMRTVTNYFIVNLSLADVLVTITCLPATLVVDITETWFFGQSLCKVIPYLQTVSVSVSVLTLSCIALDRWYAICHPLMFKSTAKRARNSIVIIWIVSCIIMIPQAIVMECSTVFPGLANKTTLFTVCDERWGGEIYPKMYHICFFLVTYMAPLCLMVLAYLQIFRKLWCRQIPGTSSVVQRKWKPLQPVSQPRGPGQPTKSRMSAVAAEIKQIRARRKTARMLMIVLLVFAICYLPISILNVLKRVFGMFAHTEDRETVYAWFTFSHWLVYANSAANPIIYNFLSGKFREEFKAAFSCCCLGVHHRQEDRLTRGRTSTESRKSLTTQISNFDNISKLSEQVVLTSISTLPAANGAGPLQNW
As to the kind of experiment: Agonist activity at human OX2R stably expressed in CHO RD-HGA16 cells assessed as fluorescence changes measured after 30 mins by calcium mobilization assay. Type of test: functional, cell-based. On the technique in general: Calcium assays in cells follow changes in intracellular calcium, usually with a dye or a luminescent sensor.

In test [2] the target is T2, Orexin/Hypocretin receptor type 1 (Homo sapiens, UniProt O43613).
T2 sequence (O43613 whole entry): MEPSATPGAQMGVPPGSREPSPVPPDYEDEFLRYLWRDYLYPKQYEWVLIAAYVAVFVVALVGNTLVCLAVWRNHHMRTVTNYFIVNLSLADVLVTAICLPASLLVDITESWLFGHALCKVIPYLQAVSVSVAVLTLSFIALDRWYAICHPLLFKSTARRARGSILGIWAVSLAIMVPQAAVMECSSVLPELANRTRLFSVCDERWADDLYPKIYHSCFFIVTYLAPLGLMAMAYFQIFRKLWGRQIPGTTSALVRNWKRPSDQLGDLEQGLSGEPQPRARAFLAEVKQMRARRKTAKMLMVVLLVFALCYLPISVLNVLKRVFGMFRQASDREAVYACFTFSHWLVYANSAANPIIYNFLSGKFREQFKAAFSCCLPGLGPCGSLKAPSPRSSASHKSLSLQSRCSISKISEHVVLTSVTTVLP
As to the kind of experiment: Agonist activity at human OX1R stably expressed in CHO RD-HGA16 cells assessed as fluorescence changes measured after 30 mins by calcium mobilization assay. Type of test: functional, cell-based.

The test system of test [3] is Mus musculus. As to the kind of experiment: Sleep modulation activity in mouse assessed as increase in time spent in rapid eye movement sleep during light phase at 20 mg/kg, ip measured up to 6 hrs of post injection. Type of test: functional, organism-based. The note with it: time hrs <=6.
Test [4] relates to Mus musculus. Description: Sleep modulation activity in mouse assessed as increase in time spent in wakefulness during light phase at 30 to 300 nmol, icv measured up to 3 hrs of post injection. The test is classed as functional, organism-based. The note with it: dose 30-300 nmol, time hrs <=3.
Test [5] deals with Mus musculus. As to the kind of experiment: Sleep modulation activity in mouse assessed as decrease in time spent in non-rapid eye movement sleep during light phase at 30 to 300 nmol, icv measured up to 3 hrs of post injection. The note with it: dose 30-300 nmol, time hrs <=3. The test is classed as functional, organism-based.
For test [6], the system named is Mus musculus. As to the kind of experiment: Sleep modulation activity in mouse assessed as increase in time spent in wakefulness during light phase at 20 mg/kg, ip measured up to 6 hrs of post injection. The test is classed as functional, organism-based. The following applies: time hrs <=6.
Test [7] deals with Mus musculus. As to the kind of experiment: Sleep modulation activity in mouse assessed as increase in time spent in wakefulness during light phase at 40 to 60 mg/kg, ip measured up to 3 hrs of post injection. The note with it: dose 40-60 mg/kg, time hrs <=3.
Test [8] relates to Mus musculus. As to the kind of experiment: Sleep modulation activity in mouse assessed as decrease in time spent in rapid eye movement sleep during light phase at 40 to 60 mg/kg, ip measured up to 3 hrs of post injection. The following applies: dose 40-60 mg/kg, time hrs <=3.
In test [9] the test system is Mus musculus. Description: Sleep modulation activity in mouse assessed as decrease in time spent in non-rapid eye movement sleep at 40 mg/kg, ip measured after 4 hrs post injection. The test is classed as functional, organism-based. The method in brief:
(§1)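 Twelve-month-old mice implanted under ketamine/xylazine with telemetric EEG/EMG electrodes, and allowed 7–10 days or more to recover. They were housed on 12-h light/dark (lights on 06:00) at 21–22°C. Counterbalanced crossover: 40 mg/kg i.p. in 0.3 ml saline or saline, given at ZT 4–4.5, at least 48 h apart. Manual 10-s epoch scoring (wake/NREM/REM) over 0–4 h gave % time, transitions, episode number and duration. Mean ± SEM.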

The subject of test [10] is Mus musculus. Description: Sleep modulation activity in mouse assessed as increase in time spent in wakefulness at 40 mg/kg, ip measured after 4 hrs post injection. The test is classed as functional, organism-based. The method in brief:
as §1

Test [11] concerns Mus musculus. As to the kind of experiment: Sleep modulation activity in mouse assessed as reduction in number of episodes of wake at 40 mg/kg, ip measured after 4 hrs post injection.
The subject of test [12] is Mus musculus. As to the kind of experiment: Sleep modulation activity in mouse assessed as reduction in transition between states by measuring stabilization of reduced sleep/wake fragmentation at 40 mg/kg, ip measured after 4 hrs post injection. The test is classed as functional, organism-based. The method in brief: as §1
The subject of test [13] is Mus musculus. Description: Sleep modulation activity in mouse assessed as reduction in number of episodes of non-rapid eye movement sleep at 40 mg/kg, ip measured after 4 hrs post injection.
For test [14], the system named is Mus musculus. Description: Sleep modulation activity in mouse assessed as effect on number of episodes of rapid eye movement sleep at 40 mg/kg, ip measured after 4 hrs post injection. The test is classed as functional, organism-based. The method in brief:
as §1

Test [15] relates to Mus musculus. Description: Sleep modulation activity in mouse assessed as decrease in time spent in rapid eye movement sleep at 40 mg/kg, ip measured after 4 hrs post injection. Type of test: functional, organism-based. The method in brief: as §1
The target of test [16] is T2, Orexin/Hypocretin receptor type 1. As to the kind of experiment: Agonist activity at human OX1R stably expressed in CHO cells. Type of test: functional, cell-based, CHO-RD-HGA16.
Test [17] concerns the target T1, Orexin receptor type 2. As to the kind of experiment: Agonist activity at human OX2R stably expressed in CHO cells. Type of test: functional, cell-based, CHO-RD-HGA16.

Regarding `COc1ccc(-c2cccc(C(=O)N(C)Cc3ccncc3)c2)cc1C(=O)Nc1cccc(NCCNC(=O)c2cccc(C)c2)c1`, the EC50 was 0.863 µM on Orexin receptor type 2 [1] and greater than 10 µM in [2].

As to `COc1ccc(-c2cccc(C(=O)NCc3ccccn3)c2)cc1S(=O)(=O)Nc1cccc(NCCNC(=O)c2cccc(C)c2)c1`, in test [2], the EC50 was greater than 10 µM.

Regarding `COc1ccc(CCC(=O)N(C)C)cc1S(=O)(=O)Nc1cccc(NCCNC(=O)c2cccc(C)c2)c1`, the EC50 at Orexin receptor type 2 [1] is greater than 10 µM.

`COc1ccc(-c2cccc(C(=O)N(C)c3ccccn3)c2)cc1S(=O)(=O)Nc1cccc(NCCNC(=O)c2cccc(C)c2)c1`: the EC50 in test [2] was greater than 10 µM.

In the case of `COc1ccc(-c2cccc(C(=O)N(C)C)c2)cc1S(=O)(=O)Nc1cccc(N2CCN(C(=O)c3ccccc3N(C)C)CC2)c1`, the EC50 (at Orexin receptor type 2 [1]; in test [2]) was greater than 10 µM in each case.

For the compound `COc1ccc(-c2cccc(CN(C)C)c2)cc1S(=O)(=O)Nc1cccc(NCCNC(=O)c2ccccc2N(C)C)c1`, the EC50 at Orexin receptor type 2 [1] is 0.56 µM; in [2], greater than 10 µM.

For `COc1ccc(/C=C/C(=O)N(C)C)cc1S(=O)(=O)Nc1cccc(NCCNC(=O)c2cccc(C)c2)c1`, the EC50 on Orexin receptor type 2 [1] was greater than 10 µM.

For the compound `COc1ccc(-c2cccc(C(=O)N(C)Cc3ccccc3)c2)cc1S(=O)(=O)Nc1cccc(NCCNC(=O)c2cccc(C)c2)c1`, the EC50 in test [2] was greater than 10 µM.

In the case of `COc1ccc(-c2cccc(C(=O)N(C)C)c2)cc1S(=O)(=O)Nc1cccc(NCC(C)NC(=O)c2cccc(C)c2)c1` (stereo not drawn), the EC50 on Orexin receptor type 2 [1] worked out at 0.376 µM; in test [2], 0.666 µM.

Regarding `COc1ccc(-c2cccc(C(=O)N(C)C)c2)cc1S(=O)(=O)Nc1cccc(NCCNC(=O)c2ccccc2N(C)C)c1`, the result in the test with Mus musculus [3] and in the test with Mus musculus [6] was inactive. In addition, the result with Mus musculus [4], in the test on Mus musculus [5], in the test on Mus musculus [7] and with Mus musculus [8] was Active. In addition, the values for the EC50 (on Orexin receptor type 2 [1]; in [2]) were 0.165 µM and 0.824 µM, respectively.

Turning to `COc1ccc(-c2csc(C(=O)N(C)C)c2)cc1S(=O)(=O)Nc1cccc(NCCNC(=O)c2cccc(C)c2)c1`, the EC50 on Orexin receptor type 2 [1] was determined as 0.166 µM.

As to `COc1ccc(-c2cccc(C(=O)N(C)C)c2)cc1C(=O)Nc1cccc(NCCNC(=O)c2cccc(C)c2)c1`, the figures for the EC50 (on Orexin receptor type 2 [1]; in test [2]) were 1.27 µM and greater than 10 µM, respectively.

With `COc1ccc(-c2cccc(C(=O)N(C)Cc3ccncc3)c2)cc1S(=O)(=O)Nc1cccc(NCCNC(=O)c2cccc(C)c2)c1`, the outcome with Mus musculus [9], with Mus musculus [10], in the test with Mus musculus [11], in the test on Mus musculus [12], in the test on Mus musculus [13] and with Mus musculus [15] was Active. In addition, the outcome with Mus musculus [14] was inactive.

As for `COc1ccc(-c2cccc(C(=O)N(C)C)c2)cc1S(=O)(=O)Nc1cccc(N2CCN(C(=O)c3cccc(C)c3)CC2)c1`, the EC50 (at Orexin receptor type 2 [1]; in test [2]) was greater than 10 µM in each case.

For the compound `COc1ccc(-c2cccc(C(=O)N(C)C)c2)cc1S(=O)(=O)Nc1cccc(CCNC(=O)c2ccccc2-n2nccn2)c1`, the EC50 in [16] (read-out: pEC50 (converted)) was less than 35.5 µM.

Turning to `Cc1ccc(Cn2c(=N)n(CC(O)c3ccc(Cl)c(Cl)c3)c3ccccc32)cc1` (stereo not drawn), the EC50 (at Orexin receptor type 2 [17]; in test [16] (read-out: EC50)) was greater than 3.2 µM throughout.

Turning to `COC(=O)N1CCC[C@H](NS(C)(=O)=O)[C@@H]1CO[C@H]1CC[C@@H](c2ccccc2)CC1` [DANAVOREXTON], in test [16] (read-out: EC50), the EC50 was greater than 30 µM.

With `COc1ccc(-c2cccc(C(=O)NCCN(C)C)c2)cc1S(=O)(=O)Nc1cccc(NCCNC(=O)c2cccc(C)c2)c1`, in [2], the EC50 was greater than 10 µM.

For the origin of these results see ChEMBL document CHEMBL5029148, “Discovery of Arylsulfonamides as Dual Orexin Receptor Agonists” (J Med Chem, 2021).
